# KCNK9 block – human KCNK9 channel inhibition | Q9NPC2 | HEK293 KCNK9, FluxOR thallium flux fluorescence; hits give low values | B-score at 10 µM | actives 1.2% (n = 310,000);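 active means ratio B-score over 3 SD below the library mean, with starting fluorescence within 5 SD of its mean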;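 further: negative B-score means less thallium flux so channel inhibition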
# KCNQ1 inh – human KCNQ1 channel inhibition; P51787; AID 2642; CHO-K1 KCNQ1, FluxOR thallium flux fluorescence; hits give high values; actives 1.3% (n = 310,000); B-score at 10 µM;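 active means compounds whose thallium flux B-score, printed positive for inhibition, exceeds three library SD while starting fluorescence stays within three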;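 further: channel opened by potassium depolarization with thallium stimulus after 20 min compound exposure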
# KCNQ1 pot – potentiates or activates the human KCNQ1 potassium channel | P51787 | CHO-K1 KCNQ1, thallium flux FluxOR fluorescence; hits give high values | B-score at 10 µM | actives 0.35% (n = 310,000) | AID 2648;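 active means fluorescence ratio B-score, a plate-corrected score, at least three library SD, with initial intensity B-score within 5 SD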
#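 Schedule – 37 °C overnight plating, 90-min dark dye load, 20-min compound pretreatment · System – stable KCNQ1 CHO-K1 line · Probe or stimulus – thallium- and potassium-containing depolarizing buffer · Measured by – kinetic FluxOR fluorescence, 10 s baseline plus 110 s post-stimulus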
# hERG rescue – shields human hERG channel from block by proarrhythmic agents. Q12809. CHO-hERG, FluxOR thallium flux, dofetilide IC70 present. actives 0.51% (n = 310,000). activation (rescue from dofetilide block), less the hit threshold, % at 10 µM;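 active means activation above the mean of controls blocked by dofetilide plus 5 SD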;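 further: thallium influx through hERG after potassium depolarization seen as dye fluorescence rise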
# KCNK3 block – human KCNK3 channel inhibition, primary screen; actives 0.84% (n = 340,000); CHO-KCNK3 thallium flux, FluxOR fluorescence; hits give low values; B-score at 10 µM; AID 602410; O14649;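 active means B-score under library mean minus 4 SD, starting fluorescence ratio at most library mean plus 5 SD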;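 further: more negative B-score means stronger inhibition of thallium flux through KCNK3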
# Kir21 inh – blocks the mouse Kir2.1 inward-rectifier potassium channel. P35561. HEK293-Kir2.1, FluxOR thallium flux fluorescence; hits give low values. B-score at 10 µM. actives 0.85% (n = 310,000);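 active means fluorescence ratio B-score at or below minus 3 SD of library scores, with starting-brightness B-score within 2 SD, cut at about -4.2 in these data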;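 further: channel flux triggered by added potassium and thallium sulfate stimulus; B-score of peak minus minimum fluorescence over baseline after thallium stimulus; more negative B-score means stronger Kir2.1 block with less thallium influx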
# Target sequence (P35561 whole entry, looked up): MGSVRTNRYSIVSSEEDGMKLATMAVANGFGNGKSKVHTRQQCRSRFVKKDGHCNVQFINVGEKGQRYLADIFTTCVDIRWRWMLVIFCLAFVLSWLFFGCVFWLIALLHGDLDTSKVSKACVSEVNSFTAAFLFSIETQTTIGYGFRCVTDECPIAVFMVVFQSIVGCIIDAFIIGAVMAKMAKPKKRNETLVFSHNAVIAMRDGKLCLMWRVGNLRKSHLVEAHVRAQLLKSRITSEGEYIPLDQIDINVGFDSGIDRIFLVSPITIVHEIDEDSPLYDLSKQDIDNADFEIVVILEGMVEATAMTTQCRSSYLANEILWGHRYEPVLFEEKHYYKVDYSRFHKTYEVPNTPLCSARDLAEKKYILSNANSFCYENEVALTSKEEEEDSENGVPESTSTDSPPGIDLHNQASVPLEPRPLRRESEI
# KCNK9 block conf – confirmation of human KCNK9 potassium channel inhibitors; inhibition, % at 10 µM; HEK293 KCNK9 cells, FluxOR thallium flux fluorescence; actives 43% (n = 4,900); shares compounds with KCNK9 block;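 active means thallium signal inhibited by more than 5 SD of the compound-free buffer control wells, on both duplicate plates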;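 further: 0% = assay buffer control wells without compound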
# Kir2-1 spec – mouse Kir2.1 off-target activity of KCNK9 modulators; shares compounds with KCNK9 block; Kir2.1 cells, FluxOR thallium flux fluorescence; AID 492993; inhibition, % at 10 µM; actives 4% (n = 4,900);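 active means thallium signal drop more than 5 SD beyond the mean of the no-compound control wells, seen in both duplicate plates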;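 further: signal is fluorescence rise after thallium addition divided by baseline fluorescence; plate controls were assay buffer only for no effect and full block by chlorpromazine control for full effect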
# HEK293 Tl ctr – second counter-screen for KCNK9 modulators: effect in non-induced cells; shares compounds with KCNK9 block; non-induced KCNK9-HEK293, FluxOR thallium flux; inhibition, % at 10 µM; actives 40% (n = 4,900);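 active means thallium signal drop beyond 5 SD of the untreated control mean, on both duplicate plates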;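 further: plate controls were buffer only IC0 wells for no effect and SID17386958 at its maximal inhibitory level for full effect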
# Active calls of the source: *; i = inactive; nt = not tested or not shown. Most compounds without a hit are left out; they make up all but 3.7% or so of the library.
SMILES,KCNK9 block,KCNQ1 inh,KCNQ1 pot,hERG rescue,KCNK3 block,Kir21 inh,KCNK9 block conf,Kir2-1 spec,HEK293 Tl ctr
N#C/C(=C\c1ccc(Sc2ccc(Cl)cc2)o1)c1nc2ccccc2[nH]1,nt,nt,nt,nt,i,nt,nt,nt,nt
COC(=O)c1c(NS(=O)(=O)c2ccc3ccccc3c2)sc2c1CCCC2,i,i,33*,17*,i,0.67,i,i,i
COc1ccccc1-c1ccc(SCc2ccc(C)cc2)nn1,i,i,i,-24,i,0.47,i,i,i
CCCc1ccc(Oc2cc(N3CCOCC3)nc(-c3ccccc3)n2)cc1,i,i,i,-6,i,-0.37,nt,nt,nt
CN(C)CCN(Cc1ccco1)C(=O)c1cc2c(Cl)nc3ccccc3c2s1,i,i,i,-7,i,-0.05,nt,nt,nt
O=C(O)c1ccc(CSc2nc(-c3ccccc3)cc(C(F)(F)F)n2)cc1,i,i,i,-6,i,0.15,i,i,i
O=C(CSc1nccc(-c2cccs2)n1)Nc1ccc(F)c(Cl)c1,-8.2*,i,i,-2,i,-0.84,i,i,37%*
Cc1[nH]nc(-c2ccc(O)c(C)c2O)c1Oc1ccccc1,-14*,i,i,-17,i,-0.42,34%*,i,i
Fc1ccc(/C=N/N2CCN(Cc3ccccc3)CC2)cc1,i,i,i,-12,i,0.02,nt,nt,nt
COc1ccc(CNC(=O)C(OC(C)=O)c2ccccn2)cc1 (stereo unspecified),i,i,i,1,i,0.8,nt,nt,nt
Cc1ccc(OCC(=O)NC(=S)Nc2ccc(Br)c(C)n2)cc1,i,i,i,-7,i,-0.95,nt,nt,nt
CC(=C/c1ccccc1)/C=N/N1CCN(Cc2ccc(C)cc2)CC1,i,i,i,-14,i,1.1,nt,nt,nt
N#C/C(=C\c1ccc(Sc2nc3ccccc3[nH]2)o1)c1ccccc1,i,13*,i,-6,i,0.87,i,i,i
Cc1ccc(Cl)cc1Nc1nc(-c2sc(NC(=O)c3ccco3)nc2C)cs1,-12*,i,i,-29,i,-0.04,34%*,i,i
CC(C)(C)n1nnnc1C(c1cccc(C#N)c1)N1CCC(Cc2ccccc2)CC1 (stereo unspecified),-18*,i,i,-8,-11*,-0.56,60%*,i,34%*
O=C(CN(CC1CCCO1)C(=O)CNS(=O)(=O)c1ccc(F)cc1)NCc1ccccc1 (stereo unspecified),i,i,i,-1,i,-0.33,nt,nt,nt
Oc1ccccc1N=N/C(=N/Nc1ccccc1O)c1ccccc1,i,i,i,-8,i,0.03,nt,nt,nt
O=C(Oc1ccc2ccccc2c1)c1cncc(Br)c1,i,i,i,-9,i,-0.93,nt,nt,nt
CCCN(CC(=O)Nc1ccccc1C)C(=O)c1ccc(N2CCCC2)c([N+](=O)[O-])c1,i,i,i,-17,i,-0.25,nt,nt,nt
O=C1CCC(C(=O)N2CCN(c3cnccn3)CC2)CN1CCc1ccc(Cl)cc1 (stereo unspecified),i,i,i,-4,i,0.92,nt,nt,nt
COc1ccc2c(=O)cc(-c3ccncc3)oc2c1OC,nt,nt,nt,nt,i,nt,nt,nt,nt
COc1ccc(-c2csc(NC(=O)c3ccco3)n2)cc1,-8.7*,i,i,-4,i,-1.4,i,i,i
COc1ccc(S(=O)(=O)N2CCCc3ccccc32)cc1[N+](=O)[O-],i,i,i,-7,i,-2.9,nt,nt,nt
Cc1ccccc1Nc1nnc(SCC2CCCCO2)s1 (stereo unspecified),-8.8*,i,i,-6,i,-0.84,i,i,i
CCOc1ccc(OCC(=O)Nc2nccs2)cc1,i,i,i,-3,i,1.1,nt,nt,nt
SMILES,KCNK9 block,KCNQ1 inh,KCNQ1 pot,hERG rescue,KCNK3 block,Kir21 inh,KCNK9 block conf,Kir2-1 spec,HEK293 Tl ctr
C=CCSc1nc2sc3c(c2c(=O)n1CC)CCc1ccccc1-3,i,i,i,0,i,-0.7,i,i,i
CCOc1cc(N2CCOCC2)c(OCC)cc1NC(=O)COc1cccc(CC)c1,nt,nt,nt,nt,i,nt,nt,nt,nt
Nc1c(C(=O)Nc2nccs2)sc2nc(-c3cccs3)cc(C(F)(F)F)c12,i,i,i,1,i,0.01,nt,nt,nt
O=C(COC(=O)C1CC(=O)N(Cc2ccco2)C1)Nc1ccccc1[N+](=O)[O-] (stereo unspecified),nt,nt,nt,nt,i,nt,nt,nt,nt
CCOC(=O)c1sc(-c2ccc(F)cc2)cc1NC(=O)Nc1ccccc1OC,i,i,i,-9,i,-0.67,nt,nt,nt
O=C(Nc1cccc(Cl)c1Cl)C1CCN(C(=O)c2cccs2)CC1,i,i,i,-4,i,-0.81,nt,nt,nt
CC1CCN(CCc2nc3cc(NC(=O)COc4ccc([N+](=O)[O-])cc4)ccc3n2C)CC1,i,i,i,-8,i,-1.3,nt,nt,nt
COc1ccc(C2C(C(=O)Nc3cccc(C)n3)c3ccccc3C(=O)N2C)cc1 (stereo unspecified),i,i,i,-11,i,0.04,nt,nt,nt
CN(C)C(C)(C)C#CCCCCC#CC(C)(C)N(C)C,nt,nt,nt,nt,i,nt,nt,nt,nt
CN(C)S(=O)(=O)c1cccc(CNCC2COc3ccccc3O2)c1 (stereo unspecified),i,i,i,-6,i,-2.4,nt,nt,nt
CNC(=O)c1ccc(-c2cc(C(F)(F)F)nn2C)s1,i,i,i,-7,i,0.82,nt,nt,nt
COc1cccc(/C=N/NC(=O)c2cc(-c3ccccn3)nc3ccccc23)c1O,nt,nt,nt,nt,i,nt,nt,nt,nt
O=C(Oc1ccc2ccc(=O)oc2c1)c1ccc([N+](=O)[O-])cc1,-15*,i,i,-11,i,-0.62,40%*,i,i

# Assay outcomes (PubChem BioAssay)
